Converted amounts (≈) assume the structure as drawn. The source made the active and inactive calls. The calls are words filed in the database; no cut-off is given here.
Tests used:
[1] = target: T1, Polyunsaturated fatty acid 5-lipoxygenase (Homo sapiens, UniProt P09917); test: Inhibition of 5-LOX (unknown origin) expressed in Escherichia coli BL21-(DE3) pre-incubated for 15 mins before AA substrate addition and measured after 10 mins by HPLC/UV assay
T1 sequence (P09917 whole entry): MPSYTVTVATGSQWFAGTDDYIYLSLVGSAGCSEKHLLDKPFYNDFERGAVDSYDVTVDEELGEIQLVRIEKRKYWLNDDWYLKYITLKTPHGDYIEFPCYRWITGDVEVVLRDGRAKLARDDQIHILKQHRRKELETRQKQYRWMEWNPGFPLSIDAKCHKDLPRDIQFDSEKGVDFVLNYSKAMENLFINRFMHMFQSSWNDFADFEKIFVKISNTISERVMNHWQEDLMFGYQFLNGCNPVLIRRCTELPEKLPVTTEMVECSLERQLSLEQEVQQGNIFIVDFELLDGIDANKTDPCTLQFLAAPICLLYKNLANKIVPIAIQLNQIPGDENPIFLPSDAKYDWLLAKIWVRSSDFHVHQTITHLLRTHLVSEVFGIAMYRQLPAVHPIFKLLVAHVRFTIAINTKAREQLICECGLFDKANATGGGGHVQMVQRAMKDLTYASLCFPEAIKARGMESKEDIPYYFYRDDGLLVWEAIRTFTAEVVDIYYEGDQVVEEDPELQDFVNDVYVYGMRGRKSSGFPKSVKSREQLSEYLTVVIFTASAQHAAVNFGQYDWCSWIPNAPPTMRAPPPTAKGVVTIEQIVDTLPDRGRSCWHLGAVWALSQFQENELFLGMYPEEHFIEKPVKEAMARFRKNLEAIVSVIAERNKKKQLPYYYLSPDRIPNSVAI
Outline: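 Recombinant 5-LOX activity measured with arachidonic acid as substrate; product formation monitored by HPLC. IC50 from at least three independent determinations (n ≥ 3), reported with 95% confidence interval.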

[2] = target: T2, Bifunctional epoxide hydrolase 2 (Homo sapiens, UniProt P34913); test: Inhibition of human sEH (1 to 555 residues) expressed in Escherichia coli BL21-(DE3) using PHOME substrate incubated for 30 to 45 mins by fluorescence based assay
T2 sequence (P34913 whole entry): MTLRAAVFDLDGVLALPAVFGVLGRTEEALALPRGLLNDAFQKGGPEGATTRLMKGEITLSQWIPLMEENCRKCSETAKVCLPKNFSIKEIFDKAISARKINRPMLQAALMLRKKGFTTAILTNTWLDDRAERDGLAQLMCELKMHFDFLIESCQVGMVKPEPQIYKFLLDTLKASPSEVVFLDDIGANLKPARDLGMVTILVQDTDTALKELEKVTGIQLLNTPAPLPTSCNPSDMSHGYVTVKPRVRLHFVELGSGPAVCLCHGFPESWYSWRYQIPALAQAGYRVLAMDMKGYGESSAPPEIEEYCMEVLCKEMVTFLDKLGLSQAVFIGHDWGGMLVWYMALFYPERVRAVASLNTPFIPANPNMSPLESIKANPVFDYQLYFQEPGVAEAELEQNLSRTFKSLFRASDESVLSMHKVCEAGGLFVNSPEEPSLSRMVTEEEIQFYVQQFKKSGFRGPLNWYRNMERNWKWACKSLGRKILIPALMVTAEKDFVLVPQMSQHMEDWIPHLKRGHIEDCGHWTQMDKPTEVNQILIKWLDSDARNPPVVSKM

[3] = Solubility in pH 7.4 DPBS buffer; assay type: physicochemical
HepG2 [4] = test: Cytotoxicity in human HepG2 cells assessed as effect on cell viability up to 25 uM incubated for 48 hrs by CellTiter-Glo luminescent cell viability assay; assay type: cell-based; conditions: hepg2, 48 h
Outline: (§1)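 Cell viability measured by CellTiter-Glo luminescence, quantifying ATP as an indicator of viable cells.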

HepG2 [5] = test: Cytotoxicity in human HepG2 cells assessed as reduction in on cell viability at 7 uM incubated for 48 hrs by CellTiter-Glo luminescent cell viability assay; assay type: cell-based; conditions: hepg2, 48 h; outline: as §1
Mus musculus = test: Anti-fibrotic activity in C57BL/6 mouse model of unilateral ureter obstruction-induced kidney inflammation and fibrosis assessed as inhibition of tubulo-interstitial fibrosis by measuring reduced fibrillar collagen at 3 mg/kg, ip dosed daily for 7 days by Sirius red staining method; assay type: functional, organism-based; conditions: time 7.0 day
Outline: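 Mice with unilateral ureter obstruction to induce kidney inflammation and fibrosis, given compound or vehicle intraperitoneally. Ligated (UUO) and contralateral kidneys taken at day 7. Fibrosis read by AZAN and Sirius Red staining, with Sirius Red imaged under bright and polarized light. Macrophages detected by F4/80 staining, quantified as positive area. Col1a1, FN1, TNFα and Ccl2 mRNA measured in whole-kidney homogenates by real-time qRT-PCR normalized to GAPDH.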

[6] = Metabolic stability in rat liver microsomes assessed as compound remaining after 60 mins; assay type: ADME, Microsome; conditions: read-out: Stabilty
Outline: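 Compound incubated with rat liver microsomes for 60 min; percent parent compound remaining determined; n ≥ 3.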

IC50 [1] [nM] | IC50 [2] [nM] | SMILES | other results
230 | 3 | C[C@H](C#Cc1cccc(C(=O)NCC[C@H](c2ccc(F)cc2)c2ccc(C(F)(F)F)cc2)c1)N(O)C(N)=O | –
90 | 2700 | C[C@H](C#Cc1ccc(Cc2ccc(F)cc2)s1)N(O)C(N)=O [ATRELEUTON] | solubility [3]: 30 µM (≈ 9.55 µg/mL)
– | 130 | O=C(Cc1ccc(Oc2nc3ccccc3s2)cc1F)NCCc1ccc(F)cc1 | –
700 | 90 | CC(C#Cc1cccc(C(=O)NCc2ccccc2C(F)(F)F)c1)N(O)C(N)=O (stereo not drawn) | –
600 | 40 | CC(C#Cc1cccc(C(=O)NCc2ccc(Cl)cc2Cl)c1)N(O)C(N)=O (stereo not drawn) | –
1300 | 29 | CC(C#Cc1cccc(C(=O)NCc2ccc(F)cc2C(F)(F)F)c1)N(O)C(N)=O (stereo not drawn) | –
4000 | 600 | CC(C#Cc1ccc(C(=O)NCc2ccccc2C(F)(F)F)o1)N(O)C(N)=O (stereo not drawn) | –
1000 | 16 | CC(C#Cc1cccc(C(=O)NCc2ccccc2OC(F)(F)F)c1)N(O)C(N)=O (stereo not drawn) | –
1700 | 4 | COc1ccc(CNC(=O)c2cccc(C#CC(C)N(O)C(N)=O)c2)c(C(F)(F)F)c1 (stereo not drawn) | –
1000 | 2.4 | C[C@H](C#Cc1cccc(C(=O)NCCC(c2ccccc2)c2ccc(S(N)(=O)=O)cc2)c1)N(O)C(N)=O (stereo partly drawn) | –
500 | 22 | CCC(C#Cc1cccc(C(=O)NCc2ccccc2C(F)(F)F)c1)N(O)C(N)=O (stereo not drawn) | –
4000 | 50 | NC(=O)N(O)CC#Cc1cccc(C(=O)NCc2ccccc2C(F)(F)F)c1 | –
110 | 7 | CC(C#Cc1cccc(C(=O)NCCC(c2ccccc2)c2ccc(OC(F)(F)F)cc2)c1)N(O)C(N)=O (stereo not drawn) | –
600 | 5 | CC(C)CC(C#Cc1cccc(C(=O)NCc2ccccc2C(F)(F)F)c1)N(O)C(N)=O (stereo not drawn) | –
160 | 3 | C[C@H](C#Cc1cccc(C(=O)NCC[C@@H](c2ccc(F)cc2)c2ccc(C(F)(F)F)cc2)c1)N(O)C(N)=O | –
1000 | 2600 | CC(C#Cc1ccc(C(=O)NCc2ccccc2C(F)(F)F)cc1)N(O)C(N)=O (stereo not drawn) | –
10000 | 500 | CC(C#Cc1cncc(C(=O)NCc2ccccc2C(F)(F)F)c1)N(O)C(N)=O (stereo not drawn) | –
600 | 60 | C[C@H](C#Cc1cccc(C(=O)NCc2ccccc2C(F)(F)F)c1)N(O)C(N)=O | –
– | 3 | CNc1nc(C)nc(N2CCC(C(=O)NCc3ccccc3C(F)(F)F)CC2)n1 | –

IC50 [1] [nM] | IC50 [2] [nM] | SMILES | other results
220 | 1.6 | C[C@H](C#Cc1cccc(C(=O)NCCC(c2ccc(F)cc2)c2ccc(C(F)(F)F)cc2)c1)N(O)C(N)=O (stereo partly drawn) | Activity (HepG2 [4]): Non-Toxic; Activity (HepG2 [5]): Toxic; solubility [3]: 3 µM (≈ 1.58 µg/mL); Activity (Mus musculus): inactive; remaining at 1 h [6]: 66%
300 | 2 | CC(C#Cc1cccc(C(=O)NCCC(c2ccccc2)c2ccccc2)c1)N(O)C(N)=O (stereo not drawn) | solubility [3]: 3 µM (≈ 1.32 µg/mL); remaining at 1 h [6]: 27%
4000 | 9000 | CC(C#Cc1cccc(C(=O)NCc2cccc(F)c2)c1)N(O)C(N)=O (stereo not drawn) | –
– | 6 | CS(=O)(=O)c1ccc(C(CCNC(=O)c2ccc(C#N)nc2)c2ccc(F)cc2)cc1 (stereo not drawn) | –
1700 | 3100 | CC(C#Cc1cccc(C(=O)NCCc2c[nH]c3ccccc23)c1)N(O)C(N)=O (stereo not drawn) | –
120 | 2 | CC(C#Cc1cccc(C(=O)NCCC(c2ccccc2)c2ccc(Cl)cc2)c1)N(O)C(N)=O (stereo not drawn) | –
– | 3 | CNc1nc(C)nc(N2CCC(C(=O)NCc3ccc(F)cc3C(F)(F)F)CC2)n1 | –
150 | 2.7 | CC(C#Cc1cccc(C(=O)NCCC(c2ccccc2)c2ccc(C(F)(F)F)cc2)c1)N(O)C(N)=O (stereo not drawn) | –
900 | 3 | C[C@H](C#Cc1cccc(C(=O)NCCC(c2ccccc2)c2ccc(NS(C)(=O)=O)cc2)c1)N(O)C(N)=O (stereo partly drawn) | –
160 | 2 | CC(C#Cc1cccc(C(=O)NCCC(c2ccccc2)c2ccc(F)cc2)c1)N(O)C(N)=O (stereo not drawn) | –
1700 | 3100 | Cc1ccc(C(=O)NCc2ccccc2C(F)(F)F)cc1C#CC(C)N(O)C(N)=O (stereo not drawn) | –
260 | 2.4 | C[C@H](C#Cc1cccc(C(=O)NCCC(c2ccc(F)cc2)c2ccc(OC(F)(F)F)cc2)c1)N(O)C(N)=O (stereo partly drawn) | solubility [3]: 10 µM (≈ 5.44 µg/mL); remaining at 1 h [6]: 43%
3100 | 1200 | CC(C#Cc1cccc(C(=O)NCCc2ccc(F)cc2)c1)N(O)C(N)=O (stereo not drawn) | –
110 | 5 | C[C@H](C#Cc1cccc(C(=O)NCCN(c2ccccc2)c2ccccc2)c1)N(O)C(N)=O | solubility [3]: 3 µM (≈ 1.33 µg/mL); remaining at 1 h [6]: 17%
– | 1 | CNc1nc(C)nc(N2CCC(C(=O)NCc3ccccc3OC(F)(F)F)CC2)n1 | –
96 | 2.1 | C[C@H](C#Cc1cccc(C(=O)NCCC(c2ccccc2)c2ccc(Cl)c(Cl)c2)c1)N(O)C(N)=O (stereo partly drawn) | –
500 | 11 | CC(C)C(C#Cc1cccc(C(=O)NCc2ccccc2C(F)(F)F)c1)N(O)C(N)=O (stereo not drawn) | –
700 | 60 | C[C@@H](C#Cc1cccc(C(=O)NCc2ccccc2C(F)(F)F)c1)N(O)C(N)=O | –
300 | 12 | CCCC(C#Cc1cccc(C(=O)NCc2ccccc2C(F)(F)F)c1)N(O)C(N)=O (stereo not drawn) | –
